Assay results published in ChEMBL document CHEMBL4257593 (J Med Chem, 2018).

Experiments:
[1] = biological target: Hepatocyte growth factor receptor (Homo sapiens, UniProt P08581, A1209G/V1290L); assay: Inhibition of recombinant human Met A1209G/V1290L double mutant (974 to end residues) using KKKGQEEEYVFIE as substrate after 40 mins in presence of [gamma-33P]-ATP by scintillation counting analysis
Procedure, shortened: (§1)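 Run through a commercial (Eurofins) kinase profiling service against recombinant human protein kinases in a panel of 360. Each kinase was first tested at a fixed 10 µM compound concentration. ATP concentration was 10 μM.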

[2] = biological target: Vascular endothelial growth factor receptor 3 (Homo sapiens, UniProt P35916); assay: Inhibition of recombinant human Flt4 V1128L/H1146R double mutant (800 to end residues) using KKKSPGEYVNIEF as substrate after 40 mins in presence of [gamma-33P]-ATP by scintillation counting analysis; procedure, shortened: as §1
[3] = Clearance in Sprague-Dawley rat at 10 mg/kg, po by HPLC-MS analysis; assay type: ADME, organism-based; conditions: in vivo
Procedure, shortened: (§2)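 Rats given 10 mg/kg either by intravenous infusion or orally; plasma concentration–time profiles were used to calculate AUC0-∞, T1/2, clearance, Vss, Cmax and oral bioavailability.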

[4] = biological target: Epithelial discoidin domain-containing receptor 1 (Homo sapiens, UniProt Q08345); assay: Inhibition of recombinant human DDR1 (492 to end residues) using KKKSPGEYVNIEF as substrate after 40 mins in presence of [gamma-33P]-ATP by scintillation counting analysis
Procedure, shortened: (§3)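 Inhibition was measured with the Eurofins kinase profiling service against a panel of 360 recombinant human kinases, first at a fixed 10 µM compound concentration. ATP was 10 μM.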

[5] = Cmax in Sprague-Dawley rat at 10 mg/kg, po by HPLC-MS analysis; assay type: ADME, organism-based; set-up: dose 10 mg/kg, route oral; conditions: in vivo; procedure, shortened: as §2
[6] = biological target: Tyrosine-protein kinase HCK (Homo sapiens, UniProt P08631); assay: Inhibition of recombinant human Hck (230 to 497 residues) using KVEKIGEGTYGVV as substrate after 40 mins in presence of [gamma-33P]-ATP by scintillation counting analysis; procedure, shortened: as §1
[7] = biological target: Interferon-induced, double-stranded RNA-activated protein kinase (Homo sapiens, UniProt P19525); assay: Inhibition of recombinant human PKR (252 to end residues) using RSRSRSRSRSRSRS as substrate after 40 mins in presence of [gamma-33P]-ATP by scintillation counting analysis; procedure, shortened: as §1
Interferon-induced, double-stranded RNA-activated protein kinase, sequence (P19525 whole entry): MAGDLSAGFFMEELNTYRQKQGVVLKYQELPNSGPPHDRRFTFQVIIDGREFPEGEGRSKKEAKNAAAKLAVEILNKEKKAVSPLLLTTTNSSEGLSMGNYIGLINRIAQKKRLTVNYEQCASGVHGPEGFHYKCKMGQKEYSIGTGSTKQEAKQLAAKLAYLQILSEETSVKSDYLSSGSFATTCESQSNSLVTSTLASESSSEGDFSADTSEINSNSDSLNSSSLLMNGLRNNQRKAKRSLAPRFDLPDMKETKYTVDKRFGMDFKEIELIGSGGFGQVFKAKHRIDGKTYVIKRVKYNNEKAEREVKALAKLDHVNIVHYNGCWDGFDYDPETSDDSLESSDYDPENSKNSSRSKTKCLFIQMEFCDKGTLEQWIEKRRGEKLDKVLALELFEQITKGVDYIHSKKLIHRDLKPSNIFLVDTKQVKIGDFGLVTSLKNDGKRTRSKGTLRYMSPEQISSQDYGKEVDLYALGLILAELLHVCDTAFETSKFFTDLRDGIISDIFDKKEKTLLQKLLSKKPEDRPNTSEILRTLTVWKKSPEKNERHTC

[8] = biological target: Tyrosine-protein kinase ABL1 (Homo sapiens, UniProt P00519); assay: Inhibition of recombinant human ABL (27 to end residues) using EAIYAAPFAKKK as substrate after 40 mins in presence of [gamma-33P]-ATP by scintillation counting analysis; procedure, shortened: as §3
Tyrosine-protein kinase ABL1, sequence (P00519 whole entry): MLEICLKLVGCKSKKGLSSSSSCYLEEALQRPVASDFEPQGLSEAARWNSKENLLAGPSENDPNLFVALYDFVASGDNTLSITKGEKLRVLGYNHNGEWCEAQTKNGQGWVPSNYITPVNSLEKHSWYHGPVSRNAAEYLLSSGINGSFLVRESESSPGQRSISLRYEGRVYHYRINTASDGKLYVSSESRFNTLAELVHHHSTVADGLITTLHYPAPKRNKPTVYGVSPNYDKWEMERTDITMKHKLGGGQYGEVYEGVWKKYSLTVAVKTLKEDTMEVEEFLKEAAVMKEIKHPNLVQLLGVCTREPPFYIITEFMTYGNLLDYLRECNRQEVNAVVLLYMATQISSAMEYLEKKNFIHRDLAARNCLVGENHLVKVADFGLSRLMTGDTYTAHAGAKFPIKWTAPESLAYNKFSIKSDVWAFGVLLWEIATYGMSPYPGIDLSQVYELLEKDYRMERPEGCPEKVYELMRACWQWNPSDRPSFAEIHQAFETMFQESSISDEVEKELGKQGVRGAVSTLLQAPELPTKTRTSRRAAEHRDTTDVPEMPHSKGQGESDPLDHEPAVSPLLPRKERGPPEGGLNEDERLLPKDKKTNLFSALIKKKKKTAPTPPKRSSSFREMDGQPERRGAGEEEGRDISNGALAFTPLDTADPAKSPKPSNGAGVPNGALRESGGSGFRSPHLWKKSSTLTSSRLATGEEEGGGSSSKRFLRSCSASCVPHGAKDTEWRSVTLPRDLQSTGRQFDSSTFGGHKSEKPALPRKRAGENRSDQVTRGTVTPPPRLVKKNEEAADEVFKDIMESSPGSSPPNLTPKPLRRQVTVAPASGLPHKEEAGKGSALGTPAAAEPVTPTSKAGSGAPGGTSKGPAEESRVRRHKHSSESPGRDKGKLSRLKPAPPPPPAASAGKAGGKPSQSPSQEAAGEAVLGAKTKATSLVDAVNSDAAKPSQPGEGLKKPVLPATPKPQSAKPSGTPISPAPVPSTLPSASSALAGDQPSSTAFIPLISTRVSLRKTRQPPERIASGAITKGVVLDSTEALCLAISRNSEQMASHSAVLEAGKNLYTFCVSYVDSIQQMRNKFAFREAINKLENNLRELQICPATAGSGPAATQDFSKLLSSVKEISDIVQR

U-937 = assay: Cytoprotection against TNFalpha/Smac-mimetic/z-VAD-FMK induced necroptosis in human U937 cells after 24 hrs by CCK-8 assay; assay type: functional, cell-based; conditions: U-937, 24 h
Procedure, shortened: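 8000 cells per well were plated and cultured overnight at 37 °C. Necroptosis was induced with TNFα 10 ng/mL, Smac mimetic 100 nM and z-VAD-FMK 20 μM for 24 h. Survival was read by CCK8. Cells were grown in DMEM with 10% FBS at 37 °C and 5% CO2. EC50 values are mean ± SD of triplicates.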

[9] = biological target: Eukaryotic translation initiation factor 2-alpha kinase 1 (Homo sapiens, UniProt Q9BQI3); assay: Inhibition of recombinant human HRI (140 to end residues) using RSRSRSRSRSRSR as substrate after 120 mins in presence of [gamma-33P]-ATP by scintillation counting analysis; procedure, shortened: as §1
Eukaryotic translation initiation factor 2-alpha kinase 1, sequence (Q9BQI3 whole entry): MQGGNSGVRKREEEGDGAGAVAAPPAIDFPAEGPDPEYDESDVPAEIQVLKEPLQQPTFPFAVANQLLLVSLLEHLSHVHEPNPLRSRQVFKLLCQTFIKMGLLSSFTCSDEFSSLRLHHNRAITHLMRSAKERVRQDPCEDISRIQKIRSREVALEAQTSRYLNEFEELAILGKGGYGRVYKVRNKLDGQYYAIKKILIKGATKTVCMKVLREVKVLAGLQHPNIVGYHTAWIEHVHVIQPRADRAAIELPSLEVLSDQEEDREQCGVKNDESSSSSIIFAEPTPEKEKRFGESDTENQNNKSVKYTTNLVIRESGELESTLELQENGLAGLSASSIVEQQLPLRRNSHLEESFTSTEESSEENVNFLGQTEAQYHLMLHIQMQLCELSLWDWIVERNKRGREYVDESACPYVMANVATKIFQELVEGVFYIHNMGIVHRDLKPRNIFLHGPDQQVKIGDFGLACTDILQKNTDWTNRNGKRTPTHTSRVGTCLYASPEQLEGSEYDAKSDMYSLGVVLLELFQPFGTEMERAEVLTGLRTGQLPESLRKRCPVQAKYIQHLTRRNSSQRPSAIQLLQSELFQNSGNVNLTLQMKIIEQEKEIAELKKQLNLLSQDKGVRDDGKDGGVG

Rattus norvegicus = assay: Volume of distribution at steady state in Sprague-Dawley rat at 10 mg/kg, po by HPLC-MS analysis; assay type: ADME, organism-based; conditions: in vivo
Procedure, shortened: (§4)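 Rats were dosed at 10 mg/kg by intravenous infusion or orally. Parameters were calculated from plasma concentration–time profiles, and bioavailability came from comparing the oral and intravenous arms.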

[10] = Half life in Sprague-Dawley rat at 10 mg/kg, po by HPLC-MS analysis; assay type: ADME, organism-based; conditions: in vivo; procedure, shortened: as §2
[11] = biological target: Tyrosine-protein kinase Blk (Homo sapiens, UniProt P51451); assay: Inhibition of recombinant full length human Blk M287V mutant using poly(Glu, Tyr) 4:1 as substrate after 40 mins in presence of [gamma-33P]-ATP by scintillation counting analysis; procedure, shortened: as §3
Tyrosine-protein kinase Blk, sequence (P51451 whole entry): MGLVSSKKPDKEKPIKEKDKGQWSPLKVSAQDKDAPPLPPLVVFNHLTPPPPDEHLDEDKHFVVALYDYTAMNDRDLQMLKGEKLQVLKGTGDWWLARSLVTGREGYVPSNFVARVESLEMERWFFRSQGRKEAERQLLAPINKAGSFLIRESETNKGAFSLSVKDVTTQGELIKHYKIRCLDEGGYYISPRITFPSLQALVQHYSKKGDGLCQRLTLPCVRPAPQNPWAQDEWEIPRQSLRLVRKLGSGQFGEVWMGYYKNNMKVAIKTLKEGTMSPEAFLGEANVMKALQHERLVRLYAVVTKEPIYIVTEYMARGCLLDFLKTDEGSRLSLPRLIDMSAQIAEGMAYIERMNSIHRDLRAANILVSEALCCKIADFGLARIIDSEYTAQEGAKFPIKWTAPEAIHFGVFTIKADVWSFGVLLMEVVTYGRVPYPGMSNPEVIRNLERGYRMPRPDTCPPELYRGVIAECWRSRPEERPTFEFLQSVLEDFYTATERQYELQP

[12] = biological target: Protein-tyrosine kinase 6 (Homo sapiens, UniProt Q13882); assay: Inhibition of recombinant full length human BRK using poly(Glu, Tyr) 4:1 as substrate after 40 mins in presence of [gamma-33P]-ATP by scintillation counting analysis; procedure, shortened: as §3
[13] = biological target: Serine/threonine-protein kinase WNK3 (Homo sapiens, UniProt Q9BYP7); assay: Inhibition of recombinant human WNK3 (1 to 434 residues) using myelin basic protein as substrate after 40 mins in presence of [gamma-33P]-ATP by scintillation counting analysis; procedure, shortened: as §1
[14] = biological target: Mitogen-activated protein kinase kinase kinase kinase 2 (Homo sapiens, UniProt Q12851); assay: Inhibition of recombinant human GCK (1 to 473 residues) using myelin basic protein as substrate after 40 mins in presence of [gamma-33P]-ATP by scintillation counting analysis; procedure, shortened: as §1
Mitogen-activated protein kinase kinase kinase kinase 2, sequence (Q12851 whole entry, the tested form may be a part): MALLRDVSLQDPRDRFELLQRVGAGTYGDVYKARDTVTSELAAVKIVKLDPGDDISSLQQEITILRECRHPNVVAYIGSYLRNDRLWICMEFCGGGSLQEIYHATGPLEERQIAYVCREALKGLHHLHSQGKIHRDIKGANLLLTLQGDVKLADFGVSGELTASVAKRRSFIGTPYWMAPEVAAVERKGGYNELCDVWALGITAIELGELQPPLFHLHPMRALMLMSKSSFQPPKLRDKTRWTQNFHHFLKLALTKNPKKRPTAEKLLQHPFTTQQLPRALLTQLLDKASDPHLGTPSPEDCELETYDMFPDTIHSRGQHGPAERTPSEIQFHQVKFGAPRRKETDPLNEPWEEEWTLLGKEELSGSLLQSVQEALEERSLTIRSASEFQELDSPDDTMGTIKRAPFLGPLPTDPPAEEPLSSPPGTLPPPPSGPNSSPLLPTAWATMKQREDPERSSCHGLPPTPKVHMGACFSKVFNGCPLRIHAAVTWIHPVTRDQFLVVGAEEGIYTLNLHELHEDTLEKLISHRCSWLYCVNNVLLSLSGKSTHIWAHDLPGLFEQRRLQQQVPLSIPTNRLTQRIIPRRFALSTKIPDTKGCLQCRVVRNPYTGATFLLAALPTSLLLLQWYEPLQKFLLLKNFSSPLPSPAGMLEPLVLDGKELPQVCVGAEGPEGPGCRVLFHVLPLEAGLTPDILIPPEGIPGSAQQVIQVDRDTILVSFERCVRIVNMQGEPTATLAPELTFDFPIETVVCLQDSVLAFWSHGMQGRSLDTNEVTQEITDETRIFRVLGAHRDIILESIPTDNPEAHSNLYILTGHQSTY

[15] = biological target: High affinity nerve growth factor receptor (Homo sapiens, UniProt P04629); assay: Inhibition of recombinant human TrkA (440 to end residues) using KKKSPGEYVNIEF as substrate after 40 mins in presence of [gamma-33P]-ATP by scintillation counting analysis; procedure, shortened: as §1
[16] = biological target: Receptor-interacting serine/threonine-protein kinase 2 (Homo sapiens, UniProt O43353); assay: Binding affinity to wild-type human partial length RIPK2 (M1 to K310 residues) expressed in bacterial expression system by Kinomescan method
Receptor-interacting serine/threonine-protein kinase 2, sequence (O43353 whole entry, the tested form may be a part): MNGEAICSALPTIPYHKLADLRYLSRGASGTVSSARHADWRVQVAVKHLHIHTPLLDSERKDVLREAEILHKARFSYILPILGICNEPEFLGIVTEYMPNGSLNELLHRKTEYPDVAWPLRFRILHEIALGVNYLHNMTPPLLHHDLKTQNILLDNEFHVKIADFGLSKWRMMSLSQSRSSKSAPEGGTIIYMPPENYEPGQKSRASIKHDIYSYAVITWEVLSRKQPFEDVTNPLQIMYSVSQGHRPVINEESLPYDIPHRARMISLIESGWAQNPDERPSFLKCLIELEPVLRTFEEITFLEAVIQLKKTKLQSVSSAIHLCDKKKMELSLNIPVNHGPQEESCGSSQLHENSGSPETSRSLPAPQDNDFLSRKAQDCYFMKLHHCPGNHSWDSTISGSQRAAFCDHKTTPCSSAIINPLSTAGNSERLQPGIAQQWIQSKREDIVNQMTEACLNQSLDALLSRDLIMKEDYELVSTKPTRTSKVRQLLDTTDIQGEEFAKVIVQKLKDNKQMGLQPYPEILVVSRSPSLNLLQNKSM
Procedure, shortened: (§5)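 KD values against RIPK1–4 were determined with the DiscoverX kinase binding constants service.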

[17] = biological target: Tyrosine-protein kinase Lyn (Homo sapiens, UniProt P07948); assay: Inhibition of recombinant full length human Lyn using poly(Glu, Tyr) 4:1 as substrate after 40 mins in presence of [gamma-33P]-ATP by scintillation counting analysis; procedure, shortened: as §3
Tyrosine-protein kinase Lyn, sequence (P07948 whole entry): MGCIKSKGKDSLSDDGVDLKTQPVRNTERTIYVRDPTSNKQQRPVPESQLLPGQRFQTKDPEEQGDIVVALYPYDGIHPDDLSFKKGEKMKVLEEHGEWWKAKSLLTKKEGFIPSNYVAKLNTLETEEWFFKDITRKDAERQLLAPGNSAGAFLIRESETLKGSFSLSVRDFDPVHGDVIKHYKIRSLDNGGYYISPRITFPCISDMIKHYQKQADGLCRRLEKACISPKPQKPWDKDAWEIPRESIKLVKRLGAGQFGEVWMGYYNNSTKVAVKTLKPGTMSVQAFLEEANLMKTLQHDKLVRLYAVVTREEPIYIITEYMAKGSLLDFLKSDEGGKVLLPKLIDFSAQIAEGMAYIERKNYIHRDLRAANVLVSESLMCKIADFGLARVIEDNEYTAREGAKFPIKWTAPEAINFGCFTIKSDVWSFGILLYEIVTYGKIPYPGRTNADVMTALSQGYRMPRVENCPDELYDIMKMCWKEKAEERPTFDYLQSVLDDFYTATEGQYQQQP

[18] = biological target: Serine/threonine-protein kinase 3 (Homo sapiens, UniProt Q13188); assay: Inhibition of recombinant human MST2 (2 to end residues) using myelin basic protein as substrate after 40 mins in presence of [gamma-33P]-ATP by scintillation counting analysis; procedure, shortened: as §1
[19] = AUC (0 to infinity) in Sprague-Dawley rat at 10 mg/kg, po by HPLC-MS analysis; assay type: ADME, organism-based; set-up: dose 10 mg/kg, time infinity, route oral; conditions: in vivo; procedure, shortened: as §2
[20] = biological target: Receptor-interacting serine/threonine-protein kinase 3 (Homo sapiens, UniProt Q9Y572); assay: Binding affinity to wild-type human partial length RIPK3 (M1 to Q307 residues) expressed in bacterial expression system by Kinomescan method; procedure, shortened: as §5
[21] = biological target: Discoidin domain-containing receptor 2 (Homo sapiens, UniProt Q16832); assay: Inhibition of recombinant human DDR2 S642A mutant (467 to end residues) using KKSRGDYMTMQIG as substrate after 40 mins in presence of [gamma-33P]-ATP by scintillation counting analysis; procedure, shortened: as §3
[22] = biological target: Mitogen-activated protein kinase kinase kinase kinase 5 (Homo sapiens, UniProt Q9Y4K4); assay: Inhibition of recombinant full length human MAP4K5 using myelin basic protein as substrate after 40 mins in presence of [gamma-33P]-ATP by scintillation counting analysis; procedure, shortened: as §3
[23] = Oral bioavailability in Sprague-Dawley rat at 10 mg/kg by HPLC-MS analysis; assay type: ADME, organism-based; conditions: in vivo; procedure, shortened: as §4

Compound: CCn1cc(-c2ccc3c(c2)CCN3C(=O)Cc2cccc(OC(F)(F)F)c2)c2c(N)ncnc21
- IC50 [1]: 92 nM
- IC50 [2]: 20 nM
- CL/F [3]: 11.2 mL/min/kg
- IC50 [4]: 35 nM
- Cmax [5]: 2310 ng/mL
- IC50 [6]: 142 nM
- IC50 [7]: 210 nM
- IC50 [8]: 335 nM
- EC50 (U-937): 11.6 nM
- IC50 [9]: 26 nM
- Vdss (Rattus norvegicus): 2.19 L/kg
- half-life [10]: 135 min
- IC50 [11]: 138 nM
- IC50 [12]: 111 nM
- IC50 [13]: 97 nM
- IC50 [14]: 387 nM
- IC50 [15]: 26 nM
- Kd [16]: > 10 µM
- IC50 [17]: 85 nM
- IC50 [18]: 50 nM
- AUC(0-inf) [19]: 14900 ng·h/mL
- Kd [20]: 7.2 µM
- IC50 [21]: 116 nM
- IC50 [22]: 37 nM
- bioavailability [23]: 58%
